The values below come from ChEMBL document CHEMBL4014335, “Activation of Phenyl 4-(2-Oxo-3-alkylimidazolidin-1-yl)benzenesulfonates Prodrugs by CYP1A1 as New Antimitotics Targeting Breast Cancer Cells” (J Med Chem, 2017).

Series [1] deals with MDA-MB-468. The series is described as follows: Cell cycle arrest in human MDA-MB-468 cells assessed as accumulation at G0/G1 phase at 50 nM after 24 hrs by DAPI-staining based FACS analysis (reference value: 63.3%). In kind it is functional.
For series [2], the system named is MDA-MB-468. The experiment in a line: Cytotoxicity against human MDA-MB-468 cells after 72 hrs in presence of CYP1A1 inhibitor quercetin by SRB assay. In kind it is functional, cell-based. In short, it runs like this:
(§1)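 MDA-MB-468 cells (5.0 x 10^3/well) seeded and incubated 24 h. Drug freshly dissolved in DMSO, given at 0.75 to 1.0 x 10^5 nM, together with subtoxic CYP inhibitor, for 72 h. Cells fixed with cold 10% TCA and stained with 0.1% sulforhodamine B. Bound dye taken up in 10 mM Tris, absorbance read at 530-565 nm. At least two experiments, triplicate cultures.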

Another series concerns the target T1, Cytochrome P450 1B1 (Homo sapiens, UniProt Q16678).
T1 sequence (Q16678 whole entry): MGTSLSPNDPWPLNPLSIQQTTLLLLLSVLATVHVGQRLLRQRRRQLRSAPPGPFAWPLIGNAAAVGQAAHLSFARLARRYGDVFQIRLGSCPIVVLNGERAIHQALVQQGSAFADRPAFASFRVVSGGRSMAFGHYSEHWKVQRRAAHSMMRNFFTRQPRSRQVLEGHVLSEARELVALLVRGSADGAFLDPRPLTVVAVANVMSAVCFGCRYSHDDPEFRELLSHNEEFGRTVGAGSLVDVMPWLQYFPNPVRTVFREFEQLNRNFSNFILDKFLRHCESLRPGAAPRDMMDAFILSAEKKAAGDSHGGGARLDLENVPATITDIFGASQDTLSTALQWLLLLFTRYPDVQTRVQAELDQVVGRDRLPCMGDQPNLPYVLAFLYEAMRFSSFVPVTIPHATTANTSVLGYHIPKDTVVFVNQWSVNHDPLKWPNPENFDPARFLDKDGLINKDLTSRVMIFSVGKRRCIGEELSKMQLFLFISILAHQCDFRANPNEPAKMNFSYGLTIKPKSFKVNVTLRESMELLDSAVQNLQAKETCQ
The series is described as follows: Prodrug activation assessed as human supersomes CYP1B1-mediated 3,4,5-trimethoxyphenyl 4-(2-oxoimidazolidin-1-yl)benzenesulfonate formation after 4 hrs by HPLC-MS analysis. Format: ADME. Conditions: recombinant enzyme.

Series [3] has as its system MDA-MB-468. The experiment in a line: Cytotoxicity against human MDA-MB-468 cells after 72 hrs in presence of CYP1A1 inhibitor tacrine by SRB assay. Format: functional, cell-based. Summed up: as §1
On the technique in general: In SRB staining, fixed cells bind dye roughly in proportion to their protein.

For another series, the system named is HT-29. The series is described as follows: Antiproliferative activity against human HT-29 cells after 48 hrs by SRB assay. In kind it is functional, cell-based. Conditions: HT-29, 48 h. In short, it runs like this:
(§2)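 SRB assay run as in the NCI screen with slight modifications. Seeding: HT-29 5.0 x 10^3, M21 3.5 x 10^3, MCF7 7.5 x 10^3 cells; cells preincubated 24 h. Drug in DMSO added at 0.75 to 1.0 x 10^5 nM for 48 h. TCA fixation, sulforhodamine B staining, absorbance 530-565 nm. At least two experiments in triplicate; runs accepted only when relative SD < 10%.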

Series [4] deals with MDA-MB-231. The experiment in a line: Cell cycle arrest in human MDA-MB-231 cells assessed as accumulation at G2/M phase at 50 nM after 24 hrs by DAPI-staining based FACS analysis (reference value: 15.5%). In kind it is functional. A general note: In flow cytometry, cells or beads pass a laser one at a time.
The test system of series [5] is MDA-MB-231. The experiment in a line: Cell cycle arrest in human MDA-MB-231 cells assessed as accumulation at S phase at 50 nM after 24 hrs by DAPI-staining based FACS analysis (reference value: 9.7%). In kind it is functional.
Series [6] concerns MDA-MB-468. The experiment in a line: Cytotoxicity against human MDA-MB-468 cells after 72 hrs in presence of CYP inhibitor pentachlorophenol by SRB assay. In kind it is functional, cell-based. Summed up: (§3)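 MDA-MB-468 cells co-incubated for 72 h with drug plus a subtoxic concentration of a CYP inhibitor. Viability read by SRB assay: TCA fixation, sulforhodamine B staining, absorbance at 530-565 nm.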

In series [7] the test system is MDA-MB-468. The series is described as follows: Cell cycle arrest in human MDA-MB-468 cells assessed as accumulation at G2/M phase at 50 nM after 24 hrs by DAPI-staining based FACS analysis (reference value: 19.5%). Format: functional.
In series [8] the test system is MDA-MB-468. The series is described as follows: Cytotoxicity against human MDA-MB-468 cells after 72 hrs in presence of CYP inhibitor aniline by SRB assay. Format: functional, cell-based. Summed up: as §3
Series [9] relates to MCF7. The experiment in a line: Cell cycle arrest in human MCF7 cells assessed as accumulation at subG1 phase at 50 nM after 24 hrs by DAPI-staining based FACS analysis (reference value: 1.4%). Format: functional.
A further series relates to CYP1A1 mRNA. The series is described as follows: Upregulation of CYP1A1 mRNA expression in human MCF7 cells at 10 nM after 18 hrs by quantitative PCR analysis relative to control. Conditions: read-out: FC. Format: ADME, cell-based. In short, it runs like this:
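MCF7 cells exposed to 10 nM drug for 18 and 24 h. RNA extracted with TriReagent, reverse-transcribed with M-MuLV, random hexamers and oligo(dT). 4 ng cDNA run in quadruplicate with SYBR Green, 40 cycles at 95 °C/60 °C. Relative expression by the 2^-ΔΔCt method, normalized to ACTB and B2M.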

For series [10], the system named is MDA-MB-468. The experiment in a line: Cytotoxicity against human MDA-MB-468 cells after 72 hrs in presence of CYP1A1 inhibitor ketoconazole by SRB assay. In kind it is functional, cell-based. Summed up:
as §1

The subject of another series is M21. The series is described as follows: Antiproliferative activity against human M21 cells after 48 hrs by SRB assay. In kind it is functional, cell-based. As to conditions: M21, 48 h. In short, it runs like this: as §2
The species named for another series is Homo sapiens. The experiment in a line: Destabilization of microtubule network in human MDA-MB-231 cells at 8 nM after 24 hrs by fluorescence microscopic analysis. Format: cell-based.
The test system of series [11] is MCF7. The experiment in a line: Cell cycle arrest in human MCF7 cells assessed as accumulation at subG1 phase at 8 nM after 24 hrs by DAPI-staining based FACS analysis (reference value: 1.4%). In kind it is functional.
In series [12] the test system is MDA-MB-468. The series is described as follows: Cell cycle arrest in human MDA-MB-468 cells assessed as accumulation at S phase at 8 nM after 24 hrs by DAPI-staining based FACS analysis (reference value: 17%). Format: functional.
In series [13] the test system is MDA-MB-468. The series is described as follows: Cell cycle arrest in human MDA-MB-468 cells assessed as accumulation at subG1 phase at 8 nM after 24 hrs by DAPI-staining based FACS analysis (reference value: 0.2%). In kind it is functional.
The subject of series [14] is MDA-MB-468. The series is described as follows: Cell cycle arrest in human MDA-MB-468 cells assessed as accumulation at G0/G1 phase at 8 nM after 24 hrs by DAPI-staining based FACS analysis (reference value: 63.3%). In kind it is functional.
Series [15] deals with MCF7. The experiment in a line: Cell cycle arrest in human MCF7 cells assessed as accumulation at S phase at 8 nM after 24 hrs by DAPI-staining based FACS analysis (reference value: 10.6%). In kind it is functional.
Series [16] relates to MCF7. The experiment in a line: Cell cycle arrest in human MCF7 cells assessed as accumulation at G0/G1 phase at 8 nM after 24 hrs by DAPI-staining based FACS analysis (reference value: 65.5%). Format: functional.
The subject of series [17] is MCF7. The series is described as follows: Cell cycle arrest in human MCF7 cells assessed as accumulation at G2/M phase at 8 nM after 24 hrs by DAPI-staining based FACS analysis (reference value: 22.3%). Format: functional.
Series [18] has as its system MDA-MB-231. The experiment in a line: Cell cycle arrest in human MDA-MB-231 cells assessed as accumulation at S phase at 8 nM after 24 hrs by DAPI-staining based FACS analysis (reference value: 9.7%). In kind it is functional.

Activity calls are given as the source filed them. The rule behind the calls is not given here.

On to `CCCCN1CCN(c2ccc(S(=O)(=O)Oc3cc(OC)c(OC)c(OC)c3)cc2)C1=O`, for which the Activity in the series with MDA-MB-468 [1] is 13.2%; with MDA-MB-231 [4], 15.6%; in the series with MDA-MB-231 [5], 9.2%; in the series on MDA-MB-468 [7], 70.5%; in the series on MCF7 [9] it was 4.3%. Also, the outcome in the series on MDA-MB-468 [2], in the series with MDA-MB-468 [3] and in the series on MDA-MB-468 [10] was inactive. In addition, on Cytochrome P450 1B1, the Drug metabolism entry is listed as “Metabolite_Notdetected”. Moreover, the values for the IC50 with HT-29 and with M21 were 3.6 µM and 3.8 µM, respectively. Further, the result with MDA-MB-468 [6] and in the series with MDA-MB-468 [8] was Active. In addition, the fold induction at 18 h, 0.01 µM in the series on CYP1A1 mRNA is 2.
For `COc1cc(OS(=O)(=O)c2ccc(N3CCNC3=O)cc2)cc(OC)c1OC`, the result in the series filed under Homo sapiens was inactive. For the same compound, the Activity in the series on MCF7 [11] was determined as 35.6%; in the series with MDA-MB-468 [12], 13.3%; in the series on MDA-MB-468 [13], 1.7%; with MDA-MB-468 [14], 10.6%; with MCF7 [15] it was 10.7%; with MCF7 [16], 9.6%. In addition, the Activity with MCF7 [17] is recorded as 44.1%; with MDA-MB-231 [18] it was 8.9%.
